Measurements reported in article PMC5148661 (ACS infectious diseases, 2016).
pEC50, pIC50: −log10 of the molar value. In brackets after ≈: the same amount, converted by molar mass. Like-named read-outs stand apart in the source and are kept apart here.

Tests used:
Human HepG2 cells = assay: cytotoxicity against a human cell line; type: cell-based; conditions: read-out: HepG2 growth inhibition EC50; 95% CI in parentheses
P. vivax field isolates = assay: ex vivo 48 h schizont maturation assay; type: cell-based
Summary of the method: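 Field isolates came from patients at malaria clinics in Timika, Papua, Indonesia, and were tested in a 48 h schizont maturation assay adapted from the WHO microtest at 2% hematocrit. P. falciparum was run in RPMI 1640 with 10% AB+ human serum. P. vivax was run in McCoy's 5A with 20% AB+ human serum.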

P. falciparum 3D7 = conditions: cited from earlier work
[1] = DSM265; cited from earlier work
[2] = kinetic solubility in pH 6.5 buffer; type: physicochemical; conditions: aqueous buffer pH 6.5, pH 6.5
P. cynomolgi DHODH = P. cynomolgi DHODH (Plasmodium cynomolgi, UniProt K6UE05); conditions: read-out: P. cynomolgi DHODH IC50; cited from earlier work
Sequence of P. cynomolgi DHODH (K6UE05 1-385): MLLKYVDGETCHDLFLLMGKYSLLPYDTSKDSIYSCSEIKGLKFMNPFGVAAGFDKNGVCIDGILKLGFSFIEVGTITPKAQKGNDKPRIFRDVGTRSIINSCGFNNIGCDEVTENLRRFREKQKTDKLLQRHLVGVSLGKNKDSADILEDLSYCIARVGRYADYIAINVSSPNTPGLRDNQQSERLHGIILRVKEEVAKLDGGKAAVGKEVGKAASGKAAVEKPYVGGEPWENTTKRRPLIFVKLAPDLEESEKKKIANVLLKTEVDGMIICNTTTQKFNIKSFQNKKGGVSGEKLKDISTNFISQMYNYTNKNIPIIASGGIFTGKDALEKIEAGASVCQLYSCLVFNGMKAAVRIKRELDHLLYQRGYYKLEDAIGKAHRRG

[3] = across species; DSM265; cited from earlier work
Minipig DHODH = Minipig DHODH (Sus scrofa, UniProt F1S3B0); conditions: read-out: Minipig DHODH IC50; cited from earlier work
Sequence of Minipig DHODH (F1S3B0 1-395): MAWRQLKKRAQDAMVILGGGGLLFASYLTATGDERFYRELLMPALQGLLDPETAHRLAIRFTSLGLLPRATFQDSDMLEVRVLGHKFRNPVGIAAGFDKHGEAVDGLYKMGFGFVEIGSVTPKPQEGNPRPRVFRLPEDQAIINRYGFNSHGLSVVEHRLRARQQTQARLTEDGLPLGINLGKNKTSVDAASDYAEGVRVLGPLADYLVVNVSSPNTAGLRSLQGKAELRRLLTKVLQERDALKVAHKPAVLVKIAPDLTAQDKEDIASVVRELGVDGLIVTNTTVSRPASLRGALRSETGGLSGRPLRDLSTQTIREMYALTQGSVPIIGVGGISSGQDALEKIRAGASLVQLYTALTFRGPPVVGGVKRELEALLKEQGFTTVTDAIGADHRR

Rabbit DHODH = Rabbit DHODH (Oryctolagus cuniculus, UniProt G1SWF3); conditions: read-out: Rabbit DHODH IC50; cited from earlier work
Sequence of Rabbit DHODH (G1SWF3 1-395): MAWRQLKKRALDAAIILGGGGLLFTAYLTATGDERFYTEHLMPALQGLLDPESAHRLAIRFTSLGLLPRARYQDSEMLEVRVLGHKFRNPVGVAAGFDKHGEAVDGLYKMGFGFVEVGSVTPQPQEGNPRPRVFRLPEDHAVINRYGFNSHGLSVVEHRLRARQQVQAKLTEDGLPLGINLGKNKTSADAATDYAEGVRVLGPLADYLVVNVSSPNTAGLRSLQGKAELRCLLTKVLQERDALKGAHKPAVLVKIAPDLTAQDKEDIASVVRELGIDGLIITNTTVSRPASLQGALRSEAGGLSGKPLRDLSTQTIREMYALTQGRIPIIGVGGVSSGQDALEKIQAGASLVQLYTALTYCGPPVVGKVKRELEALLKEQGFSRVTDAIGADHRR

[4] = dogs; DSM265; cited from earlier work
[5] = test system: P. falciparum 3D7A parasites; conditions: DSM265, cited from earlier work

Row | Structure (SMILES) | pEC50 (Human HepG2 cells) | sensitivity of P. vivax versus P. falciparum field isolates (P. vivax field isolates) [fold] | pEC50 (P. falciparum 3D7; read-out: Pf3D7 EC50, whole cell P. falciparum 3D7, albumax media, 72 h) | pEC50 (P. falciparum 3D7; read-out: unbound EC50, P. falciparum 3D7 in vitro 72 h growth assay, DSM265) | predicted human half-life [1] [h] | solubility kinetic [2] [µg/mL] | pIC50 (P. cynomolgi DHODH) | oral bioavailability [3] | pIC50 (Minipig DHODH) | pIC50 (Rabbit DHODH) | systemic plasma clearance [4] [mL/min/kg] | unbound intrinsic clearance [4] [mL/min/kg] | pEC50 ([5]; read-out: EC50, 48 h growth assay (PRR), P. falciparum 3D7, 48 h) | pEC50 ([5]; read-out: unbound EC50, P. falciparum 3D7 48 h growth assay (PRR))
1 | O=C(O)c1[nH]c(=O)[nH]c(=O)c1F [5-fluoroorotate, reference compound] | 6.11 | – | – | – | – | – | – | – | – | – | – | – | – | –
2 | Cc1cc(Nc2ccc(S(F)(F)(F)(F)F)cc2)n2nc(C(C)(F)F)nc2n1 [DSM265] | – | 5 | 8.37 | 9.14 | 100 | 12.5 (≈ 30.1 µM) | 7.92 | 20-70% | ~4.00 | < 4.00 | 1.2 | 183 | 7.96 | 8.72
